Calls of active or inactive are those of the source. No cut-off for these calls is given here.
Key:
[1] = Cmax in ICR mouse at 30 mg/kg, po measured upto 24 hrs by LC-MS/MS analysis; format: ADME, organism-based; parameters: dose 30 mg/kg, time < 24 hrs, route po; details: in vivo
Outline: (§1)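 Male-unspecified ICR (CD-1) mice, N = 3 per group, were fasted 12 h. Compound in DMSO/0.5% HMPC (5/95, v/v) was given orally at 30 mg/kg or intravenously at 2.5 mg/kg. Femoral-vein blood was drawn at 0.25, 0.5, 1, 2, 4, 8 and 24 h, and serum analyte levels were measured by LC-MS/MS.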

Vero C1008 [2] = assay: Downregulation of BECN1 level in African green monkey Vero E6 cells at 1 to 3 uM measured after 16 hrs by Western blotting analysis; format: functional, cell-based; details: Chlorocebus sabaeus, dose 1-3 µM
Outline: (§2)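 Vero-E6 cells in DMEM with 10% FBS were cultured overnight at 37 °C, 5% CO2, then treated with a concentration series for 16 h. Lysates were made in RIPA on ice and equalised for protein by BCA. Blots were probed for SKP2 or Beclin-1 plus β-actin and detected by ECL. The band-intensity ratio to β-actin was normalised to DMSO control.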

[3] = Half life in ICR mouse at 2.5 mg/kg, iv measured upto 24 hrs by LC-MS/MS analysis; format: ADME, organism-based; details: in vivo, iv, 2.5 mg/kg, 24 h; outline: as §1
[4] = Observed MRT (0 to infinity) in ICR mouse at 30 mg/kg, po measured upto 24 hrs by LC-MS/MS analysis; format: ADME, organism-based; details: in vivo; outline: as §1
[5] = Observed MRT (0 to infinity) in ICR mouse at 2.5 mg/kg, iv measured upto 24 hrs by LC-MS/MS analysis; format: ADME, organism-based; details: in vivo, iv, 2.5 mg/kg, 24 h; outline: as §1
[6] = Observed AUC (0 to infinity) in ICR mouse at 30 mg/kg, po measured upto 24 hrs by LC-MS/MS analysis; format: ADME, organism-based; parameters: dose 30 mg/kg, time < 24 hrs, route po; details: in vivo; outline: as §1
SARS-CoV-2 [7] = assay: Antiviral activity against SARS-CoV-2 infected in African green monkey Vero E6 cells assessed as inhibition of viral replication incubated for 24 hrs by IFA assay; format: functional, organism-based; details: Severe acute respiratory syndrome coronavirus 2, Vero C1008, 24 h
[8] = Subacute toxicity in ICR mouse assessed as mortality at 50 to 200 mg/kg, po qd administered for 10 days; format: organism-based; details: in vivo, 240 h, dose 50-200 mg/kg, time 10 day
Outline: (§3)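 Male ICR mice (18–20 g), ten per group, received oral doses once daily for ten days, with a control group alongside. Body weight, food intake and behaviour were observed daily. Animals were fasted before dissection, and heart, liver, spleen, lung, kidney and administration site were collected for organ weight and histology.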

Vero C1008 [9] = assay: Downregulation of SKP2 level in African green monkey Vero E6 cells at 0.3 to 10 uM measured after 16 hrs by Western blotting analysis; format: functional, cell-based; details: Chlorocebus sabaeus, dose 0.3-10 µM; outline: as §2
[10] = Observed AUC (0 to infinity) in ICR mouse at 2.5 mg/kg, iv measured upto 24 hrs by LC-MS/MS analysis; format: ADME, organism-based; parameters: dose 2.5 mg/kg, time < 24 hrs, route iv; details: in vivo, 24 h; outline: as §1
[11] = Subacute toxicity in ICR mouse assessed as change in spleen histology at 50 to 200 mg/kg, po qd administered for 10 days; format: organism-based; details: in vivo, 240 h, dose 50-200 mg/kg, time 10 day; outline: as §3
[12] = Subacute toxicity in ICR mouse assessed as change in organ weight at 50 to 200 mg/kg, po qd administered for 10 days; format: organism-based; details: in vivo, 240 h, dose 50-200 mg/kg, time 10 day; outline: as §3
[13] = Aqueous solubility of compound at 0.5 mg/mL in presence of acetonitrile by HPLC analysis; format: physicochemical; details: buffer
Outline: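 Compound was suspended in water, vortexed vigorously and filtered through a 0.22 μm membrane. The filtrate was diluted 2-fold with 80% acetonitrile and analysed by reversed-phase amide HPLC. Concentration was read against a standard curve prepared from a 0.5 mg/mL solution in 80% acetonitrile. Single determination.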

[14] = Oral bioavailability in ICR mouse at 30 mg/kg measured upto 24 hrs by LC-MS/MS analysis; format: ADME, organism-based; details: in vivo; outline: as §1
[15] = Subacute toxicity in ICR mouse assessed as change in heart histology at 50 to 200 mg/kg, po qd administered for 10 days; format: organism-based; details: in vivo, 240 h, dose 50-200 mg/kg, time 10 day; outline: as §3
[16] = Subacute toxicity in ICR mouse assessed as change in liver histology at 50 to 200 mg/kg, po qd administered for 10 days; format: organism-based; details: in vivo, 240 h, dose 50-200 mg/kg, time 10 day; outline: as §3
Vero C1008 [17] = assay: Cytotoxicity against African green monkey Vero E6 cells assessed as reduction in cell viability measured after 48 hrs by CCK-8 assay; format: toxicity, cell-based; details: chlorocebus sabaeus, vero c1008, 48 h
Vero C1008 [18] = assay: Downregulation of BECN1 level in African green monkey Vero E6 cells at 10 uM measured after 16 hrs by Western blotting analysis; format: functional, cell-based; details: Chlorocebus sabaeus; outline: as §2
[19] = Subacute toxicity in ICR mouse assessed as change in lung histology at 50 to 200 mg/kg, po qd administered for 10 days; format: organism-based; details: in vivo, 240 h, dose 50-200 mg/kg, time 10 day; outline: as §3
[20] = Selectivity index, ratio of CC50 for cytotoxicity against African green monkey Vero E6 to EC50 for antiviral activity against SARS-CoV-2 infected in African green monkey Vero E6 cells; format: toxicity, cell-based, Vero C1008; details: read-out: Ratio CC50/EC50
[21] = Subacute toxicity in ICR mouse assessed as change in kidney histology at 50 to 200 mg/kg, po qd administered for 10 days; format: organism-based; details: in vivo, 240 h, dose 50-200 mg/kg, time 10 day; outline: as §3
[22] = AUClast in ICR mouse at 2.5 mg/kg, iv measured upto 24 hrs by LC-MS/MS analysis; format: ADME, organism-based; parameters: dose 2.5 mg/kg, time < 24 hrs, route iv; details: in vivo, 24 h; outline: as §1
SARS-CoV-2 [23] = assay: Antiviral activity against SARS-CoV-2 infected in African green monkey Vero E6 cells assessed as inhibition of viral replication at 1 uM incubated for 24 hrs by IFA assay relative to control; format: functional; details: Severe acute respiratory syndrome coronavirus 2, Vero C1008
[24] = Subacute toxicity in ICR mouse assessed as change in body weight at 50 to 200 mg/kg, po qd administered for 10 days; format: organism-based; details: in vivo, 240 h, dose 50-200 mg/kg, time 10 day; outline: as §3
[25] = Half life in ICR mouse at 30 mg/kg, po measured upto 24 hrs by LC-MS/MS analysis; format: ADME, organism-based; details: in vivo; outline: as §1
[26] = AUClast in ICR mouse at 30 mg/kg, po measured upto 24 hrs by LC-MS/MS analysis; format: ADME, organism-based; parameters: dose 30 mg/kg, time < 24 hrs, route po; details: in vivo; outline: as §1
SARS-CoV-2 [27] = assay: Antiviral activity against SARS-CoV-2 infected in African green monkey Vero E6 cells assessed as inhibition of viral replication at 2.5 uM incubated for 24 hrs by IFA assay relative to control; format: functional; details: Severe acute respiratory syndrome coronavirus 2, Vero C1008

For O=C(Nc1ccc(OC(F)(F)F)cc1)c1cc(Cl)c(F)cc1O, the Cmax [1] was 2376 ng/mL, the Activity (Vero C1008 [2]) was “Active” and the t1/2 [3] was 4.6 h. It also gave an MRT [4] of 4.41 h, an MRT [5] of 1.94 h and an AUC [6] of 5579 ng·h/mL. For the same compound, the EC50 (SARS-CoV-2 [7]) was 1000 nM, the Activity [8] was “Non-Toxic” and the Activity (Vero C1008 [9]) was “Active”. For the same compound, the AUC [10] was 3678 ng·h/mL, the Activity [11] was “Non-Toxic” and the Activity [12] was “Non-Toxic”. For the same compound, the solubility [13] was 0.1 µg/mL, the bioavailability [14] was 12.7% and the Activity [15] was “Non-Toxic”. For the same compound, the Activity [16] was “Non-Toxic”, the CC50 (Vero C1008 [17]) was 4.73 µM and the Activity (Vero C1008 [18]) was “Active”. The Activity [19] was “Non-Toxic”, the selectivity ratio [20] was 4.73 and the Activity [21] was “Non-Toxic”. The AUClast [22] was 3646 ng·h/mL, the inhibition at 1 µM (SARS-CoV-2 [23]) was 91% and the Activity [24] was “Non-Toxic”. The t1/2 [25] was 3.33 h and the AUClast [26] was 5547 ng·h/mL.

For O=C(Nc1ccc(C(F)(F)F)cc1)c1cc(Cl)ccc1O, the EC50 (SARS-CoV-2 [7]) was 1310 nM and the inhibition at 1 µM (SARS-CoV-2 [23]) was 95%.

With O=S(=O)(Nc1ccc(C(F)(F)F)cc1)c1cc(Cl)ccc1O the inhibition at 1 µM (SARS-CoV-2 [23]) was less than 10%.

For O=C(Nc1ccc([N+](=O)[O-])cc1Cl)c1cc(Cl)ccc1O [NICLOSAMIDE], the Cmax [1] was 428 ng/mL, the Activity (Vero C1008 [2]) was “Active” and the MRT [4] was 2.81 h. For the same compound, the inhibition at 2.5 µM (SARS-CoV-2 [27]) was 39%, the AUC [6] was 522 ng·h/mL and the Activity (Vero C1008 [9]) was “Active”. For the same compound, the solubility [13] was 0.16 µg/mL, the CC50 (Vero C1008 [17]) was 1.96 µM and the Activity (Vero C1008 [18]) was “Active”. It also gave a t1/2 [25] of 1.99 h and an AUClast [26] of 478 ng·h/mL.

With O=C(Nc1ccc(C(F)(F)F)cc1)c1ccccc1O the inhibition at 1 µM (SARS-CoV-2 [23]) was less than 10%.

For O=C(Nc1ccc(C(F)(F)F)cc1)c1cc(Cl)cc([N+](=O)[O-])c1O, the inhibition at 1 µM (SARS-CoV-2 [23]) was 50%.

In the case of O=C(Nc1ccc(C(F)(F)F)cc1)c1cc(Cl)cc(Cl)c1O, the inhibition at 1 µM (SARS-CoV-2 [23]) is reported as less than 10%.
